Active and inactive are the calls of the source. The rule behind the calls is not given here. Bounds are passed on as bounds.

Experiment [1] deals with Escherichia coli. Briefly: Induction of ethyldethia-ACP accumulation in Escherichia coli JT6 at 200 ug/ml by gel electrophoresis. It counts as functional, organism-based. Summed up:
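Exponentially growing E. coli JT6 (UB1005 tolC::Tn10, lacking the outer membrane efflux exit duct) in M9 minimal medium with 0.4% glycerol and 0.1% vitamin-free Casamino Acids. Culture supplemented with 200 μg/ml N5-Pan. ACP species resolved by conformationally sensitive gel electrophoresis.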

For experiment [2], the system named is Escherichia coli. The experiment in a line: Induction of holo-ACP accumulation in Escherichia coli JT6 pJT5 plasmid expressing AcpH at 100 ug/ml after 3 hrs by Western blotting. Type of experiment: functional, organism-based. Summed up: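 JT6 cells carrying pJT5 (AcpH under arabinose control), with empty pBAD322 as the vector control, treated with 100 μg/ml N5-Pan. At 3 h, crude cell extracts were run on conformationally sensitive gel electrophoresis. Proteins were electroblotted and probed by Western blot with anti-ACP antibody.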
(A western blot detects proteins with antibodies after separation by electrophoresis.)

The subject of experiment [3] is Escherichia coli. Briefly: Inhibition of coenzyme A synthesis in Escherichia coli JT7 carrying panD deletion assessed as decrease in acetyl CoA level at 100 ug/ml after 90 mins by HPLC relative to untreated control. Type of experiment: functional. In a few lines:
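The culture was split, one half given 100 μg/ml N5-Pan, and both incubated a further 90 min. CoA pools were extracted and analysed by reverse-phase C18 HPLC with internal standards.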

Experiment [4] deals with Escherichia coli. Briefly: Antibacterial activity against acpH null mutant containing Escherichia coli JT6 transformed with pJT5 expressing AcpH assessed as microbial growth inhibition. Type of experiment: functional, organism-based.
Experiment [5] has as its system Escherichia coli. Briefly: Inhibition of coenzyme A synthesis in acpH null mutant containing Escherichia coli JT6 transformed with pBAD24 plasmid expressing CoaA gene assessed as decrease in acetyl CoA level at 100 ug/ml after 90 mins by HPLC relative to untreated control. It counts as functional, organism-based.
The subject of experiment [6] is Escherichia coli. Briefly: Inhibition of coenzyme A synthesis in acpH null mutant containing Escherichia coli JT6 transformed with pBAD24 plasmid expressing CoaD gene assessed as decrease in acetyl CoA level at 100 ug/ml after 90 mins by HPLC relative to untreated control. It counts as functional, organism-based.
Experiment [7] relates to Escherichia coli. Briefly: Inhibition of coenzyme A synthesis in acpH null mutant containing Escherichia coli JT6 transformed with pBAD24 plasmid expressing CoaE gene assessed as decrease in acetyl CoA level at 100 ug/ml after 90 mins by HPLC relative to untreated control. Type of experiment: functional, organism-based.
Experiment [8] deals with Escherichia coli. The experiment in a line: Inhibition of coenzyme A synthesis in acpH null mutant containing Escherichia coli JT6 transformed with pBAD24 plasmid expressing CoaBC gene assessed as decrease in acetyl CoA level at 100 ug/ml after 90 mins by HPLC relative to untreated control. Type of experiment: functional, organism-based.
For experiment [9], the system named is Escherichia coli. The experiment in a line: Antibacterial activity against Escherichia coli JT6 assessed as microbial growth inhibition.
Experiment [10] relates to Escherichia coli. The experiment in a line: Antibacterial activity against Escherichia coli JT13 deficient in acpH gene assessed as microbial growth inhibition.

For `CCCCCNC(=O)CCNC(=O)[C@H](O)C(C)(C)CO`, the result in the experiment on Escherichia coli [1] and in the experiment on Escherichia coli [2] was Active. In addition, in the experiment on Escherichia coli [3], the “fold change (FC)” value is above 10. Moreover, the “growth inhibition (GI)” value with Escherichia coli [4] was “inactive”. For the same molecule, the inhibition entry with Escherichia coli [5], in the experiment with Escherichia coli [6], with Escherichia coli [7] and in the experiment on Escherichia coli [8] was “Active” throughout. Moreover, the “growth inhibition (GI)” value with Escherichia coli [9] and in the experiment with Escherichia coli [10] was “Active” in each case.

The values are drawn from ChEMBL document CHEMBL1240394, “Antibacterial activity of N-pentylpantothenamide is due to inhibition of coenzyme a synthesis” (2010).
